Measured values from different studies.
Target: Prostaglandin G/H synthase 1 (PTGS1, Ovis aries, UniProt P05979)
Effect on: enzyme activity
Action: inhibitor
Sequence (P05979 25-600, as in one of the studies): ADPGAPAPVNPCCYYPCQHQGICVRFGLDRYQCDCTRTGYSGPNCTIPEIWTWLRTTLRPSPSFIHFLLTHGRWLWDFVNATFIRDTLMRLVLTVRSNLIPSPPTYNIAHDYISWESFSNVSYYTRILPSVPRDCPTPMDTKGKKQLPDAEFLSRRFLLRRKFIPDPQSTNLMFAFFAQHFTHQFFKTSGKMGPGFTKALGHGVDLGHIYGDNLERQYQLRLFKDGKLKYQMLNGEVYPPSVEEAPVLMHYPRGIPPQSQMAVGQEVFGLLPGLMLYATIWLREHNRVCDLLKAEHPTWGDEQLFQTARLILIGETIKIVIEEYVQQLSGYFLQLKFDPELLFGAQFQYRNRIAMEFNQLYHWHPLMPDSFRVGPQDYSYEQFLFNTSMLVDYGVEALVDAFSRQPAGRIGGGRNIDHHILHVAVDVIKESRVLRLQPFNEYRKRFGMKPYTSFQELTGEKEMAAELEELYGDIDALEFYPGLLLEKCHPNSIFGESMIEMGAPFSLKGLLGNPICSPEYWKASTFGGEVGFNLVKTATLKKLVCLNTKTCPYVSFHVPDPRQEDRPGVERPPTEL

NS(=O)(=O)c1ccc(-c2ncc(Cl)cc2-c2nc3ccccc3s2)cc1
IC50 (absorbance): > 100 µM

Cc1cccn2c(Nc3ccc(Cl)cc3)c(-c3ccc(S(C)(=O)=O)cc3)nc12
IC50 (fluorescence): 29.4 µM

CS(=O)(=O)c1ccc(-c2ncc(Cl)cc2-c2nc3ccccc3s2)cc1
IC50 (absorbance): > 100 µM

Cc1cccc2nc(-c3ccc(S(C)(=O)=O)cc3)c(Nc3ccc(Cl)cc3)n12
IC50 (fluorescence): 27.1 µM

C[C@@H]1O[C@@H](OC[C@H]2O[C@@H](Oc3c(-c4ccc(O)cc4)oc4cc(O)cc(O)c4c3=O)[C@H](O[C@@H]3O[C@H](CO)[C@@H](O)[C@H](O)[C@H]3O)[C@@H](O)[C@@H]2O)[C@H](O)[C@H](O)[C@H]1O
IC50 (absorbance): 12.9 µM

CSc1ccc(/C=C2\C=C(CC(=O)NS(=O)(=O)c3ccc4ccccc4c3)c3cc(F)ccc32)cc1
IC50: 2 µM

CS(=O)(=O)c1ccc(-n2cc(/C=N/N=c3\[nH]c(-c4ccc([N+](=O)[O-])cc4)cs3)c(-c3ccc(Br)cc3)n2)cc1
IC50: 24.5 µM

Cc1cccn2c(Nc3ccc(F)cc3)c(-c3ccc(S(C)(=O)=O)cc3)nc12
IC50 (fluorescence): 31.5 µM

COc1ccc(-c2nn(-c3ccc(S(C)(=O)=O)cc3)cc2C=N/N=c2\[nH]c(-c3ccc([N+](=O)[O-])cc3)cs2)cc1
IC50: 23.2 µM

CS(=O)(=O)c1ccc(-c2nc3ccccn3c2Nc2ccc(F)cc2)cc1
IC50 (fluorescence): 23.8 µM

O=[N+]([O-])c1ccc(-c2ccccc2F)cc1
IC50 (absorbance): 10.1 µM

CC(C)Cc1ccc(-c2nn(-c3ccc(S(C)(=O)=O)cc3)cc2/C=N/N=c2\[nH]c(-c3ccc(Br)cc3)cs2)cc1
IC50: 27.5 µM

CSc1ccc(/C=C2\C=C(CC(=O)NS(=O)(=O)C(F)(F)F)c3cc(F)ccc32)cc1
IC50: 0.7 to 1 µM

COc1ccccc1-c1ccc([N+](=O)[O-])cc1
IC50 (absorbance): 8.79 µM

CS(=O)(=O)c1ccc(-n2cc(C=N/N=c3\[nH]c(-c4ccc(Br)cc4)cs3)c(-c3ccc([N+](=O)[O-])cc3)n2)cc1
IC50: 68.2 µM

COc1ccc(Nc2c(-c3ccc(S(C)(=O)=O)cc3)nc3cc(C)ccn23)cc1
IC50 (fluorescence): 29.7 µM

COc1ccc(F)c(-c2ccccc2OC)c1
IC50 (absorbance): 8.23 µM

COc1ccc(Nc2c(-c3ccc(S(C)(=O)=O)cc3)nc3c(C)cccn23)cc1
IC50 (fluorescence): 30 µM

Cc1ccc(-c2nc3ccccc3s2)c(-c2ccc(S(C)(=O)=O)cc2)c1
IC50 (absorbance): > 100 µM

CSc1ccc(/C=C2\C=C(CC(=O)NS(=O)(=O)c3ccc(C(F)(F)F)cc3)c3cc(F)ccc32)cc1
IC50: 3.9 µM

Fc1ccc(-c2ccccc2F)cc1OC(F)(F)F
IC50 (absorbance): 11 µM

COc1ccc(-c2nn(-c3ccc(S(C)(=O)=O)cc3)cc2/C=N/N=c2\[nH]c(-c3ccc(Br)cc3)cs2)cc1
IC50: 62.7 µM

Cc1ccc(Nc2c(-c3ccc(S(C)(=O)=O)cc3)nc3ccccn23)cc1
IC50 (fluorescence): 23.1 µM

COc1ccccc1-c1ccc(F)c(OC(F)(F)F)c1
IC50 (absorbance): 10.8 µM
